Assay results taken from ChEMBL document CHEMBL1140920, “Design, synthesis, and biological evaluation of 6alpha- and 6beta-N-heterocyclic substituted naltrexamine derivatives as mu opioid receptor selective antagonists” (J Med Chem, 2009).

Tests used:
[1] = Binding affinity to mu opioid W318A mutant receptor expressed in CHO cells; type: cell-based
[2] = biological target: T1, Mu-type opioid receptor (Homo sapiens, UniProt P35372); assay: Activity at monocloned mu opioid receptor expressed in CHO cells by [35S]GTPgammaS binding assay relative to DAMGO; type: functional, cell-based
T1 sequence (P35372 whole entry): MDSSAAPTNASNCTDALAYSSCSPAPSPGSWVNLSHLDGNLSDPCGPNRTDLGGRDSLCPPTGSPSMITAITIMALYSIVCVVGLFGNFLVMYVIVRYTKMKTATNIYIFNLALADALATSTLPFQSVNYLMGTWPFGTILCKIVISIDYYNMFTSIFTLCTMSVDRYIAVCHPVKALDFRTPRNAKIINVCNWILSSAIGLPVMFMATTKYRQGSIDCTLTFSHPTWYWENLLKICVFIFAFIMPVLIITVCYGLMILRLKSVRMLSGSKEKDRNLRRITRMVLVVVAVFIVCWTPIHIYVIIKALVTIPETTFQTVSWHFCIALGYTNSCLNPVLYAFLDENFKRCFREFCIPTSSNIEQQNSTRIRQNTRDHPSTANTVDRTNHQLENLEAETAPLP

[3] = biological target: T1, Mu-type opioid receptor; assay: Activity at monocloned mu opioid receptor expressed in CHO cells by [35S]GTPgammaS binding assay; type: functional, cell-based
Procedure, shortened: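 Membranes from CHO cells stably expressing cloned MOR, the same membranes as used for binding. [35S]GTPγS binding as the functional read-out. Potency also reported. n = 3.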

[4] = Selectivity ratio of Ki for monocloned delta opioid receptor to Ki for monocloned mu opioid receptor
Procedure, shortened: (§1)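 CHO cell membranes expressing cloned receptor incubated with radioligand plus varying test drug concentrations, 30 °C, 1 h. IC50 from linear regression of Hill plots, converted to Ki by Cheng-Prusoff; selectivity as Ki ratios.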

[5] = Selectivity ratio of Ki for monocloned kappa opioid receptor to Ki for monocloned mu opioid receptor; procedure, shortened: as §1
[6] = biological target: Kappa-type opioid receptor (Homo sapiens, UniProt P41145); assay: Displacement of [3H]norBNI from monocloned kappa opioid receptor expressed in CHO cells; type: cell-based; procedure, shortened: as §1
Sequence of Kappa-type opioid receptor (P41145 whole entry): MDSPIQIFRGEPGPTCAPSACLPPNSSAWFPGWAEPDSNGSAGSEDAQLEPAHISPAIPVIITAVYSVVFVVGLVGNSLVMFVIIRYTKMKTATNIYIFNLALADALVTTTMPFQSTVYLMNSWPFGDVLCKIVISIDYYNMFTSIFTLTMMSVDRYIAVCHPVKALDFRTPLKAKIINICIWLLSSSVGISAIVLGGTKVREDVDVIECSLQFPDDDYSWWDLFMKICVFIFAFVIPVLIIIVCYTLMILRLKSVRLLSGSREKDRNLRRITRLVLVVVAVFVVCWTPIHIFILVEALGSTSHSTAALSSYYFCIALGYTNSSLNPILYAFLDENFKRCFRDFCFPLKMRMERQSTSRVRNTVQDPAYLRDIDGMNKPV

[7] = biological target: Delta-type opioid receptor (Homo sapiens, UniProt P41143); assay: Displacement of [3H]NTI from monocloned delta opioid receptor expressed in CHO cells; type: cell-based; procedure, shortened: as §1
Sequence of Delta-type opioid receptor (P41143 whole entry): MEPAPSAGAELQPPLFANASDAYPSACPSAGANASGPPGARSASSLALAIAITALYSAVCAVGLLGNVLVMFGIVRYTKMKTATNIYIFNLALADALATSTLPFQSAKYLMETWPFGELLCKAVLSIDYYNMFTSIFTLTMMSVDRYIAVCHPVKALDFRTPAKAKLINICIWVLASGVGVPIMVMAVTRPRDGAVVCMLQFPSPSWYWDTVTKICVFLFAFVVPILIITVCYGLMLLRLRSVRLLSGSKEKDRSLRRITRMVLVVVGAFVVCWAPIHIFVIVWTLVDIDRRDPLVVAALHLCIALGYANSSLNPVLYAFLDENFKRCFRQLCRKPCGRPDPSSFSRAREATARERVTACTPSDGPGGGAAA

[8] = biological target: T1, Mu-type opioid receptor; assay: Displacement of [3H]naloxone from monocloned mu opioid receptor expressed in CHO cells; type: cell-based; procedure, shortened: as §1
[9] = test system: Mus musculus; assay: Inhibition of morphine-induced antinociception in sc dosed Swiss Webster mouse assessed as dose producing 50% antagonism of morphine response preincubated for 5 mins before the addition of morphine assessed after 20 mins by warm water tail immersion test; type: functional
[10] = Binding affinity to mu opioid Y210A mutant receptor expressed in CHO cells; type: cell-based
[11] = biological target: T1, Mu-type opioid receptor; assay: biochemical
[12] = test system: Mus musculus; assay: Induction of antinociception in sc dosed Swiss Webster mouse after 20 mins by warm water tail immersion test; type: functional

Structure (SMILES)	IC50 [1] [nM]	Activity [2] [%]	Emax [3] [%]	Ratio Ki [4]	Ratio Ki [5]	Ki [6] [nM]	Ki [7] [nM]	Ki [8] [nM]	Activity [9] [mg/kg]	EC50 ([3]; read-out: EC50) [nM]	EC50 ([3]; cho)	IC50 [10] [nM]	IC50 [11] [nM]	ED50 [12] [mg/kg]
O=C(N[C@@H]1CC[C@@]2(O)[C@H]3Cc4ccc(O)c5c4[C@@]2(CCN3CC2CC2)[C@H]1O5)c1ccncc1	> 1000	22.7	83.3	–	–	–	–	–	–	–	–	–	–	–
COc1cccc2c1[C@]13CCN(CC4CC4)[C@H](C2)[C@]1(OC)CCC(=O)C3	–	–	–	40	45	–	–	–	–	–	–	–	–	–
O=C(N[C@H]1CC[C@@]2(O)[C@H]3Cc4ccc(O)c5c4[C@@]2(CCN3CC2CC2)[C@H]1O5)c1ccncc1	–	37.3	137	–	–	19.6	–	–	–	–	–	–	–	–
O=C(N[C@H]1CC[C@@]2(O)[C@H]3Cc4ccc(O)c5c4[C@@]2(CCN3CC2CC2)[C@H]1O5)c1ccccn1	–	37.8	134	24	84	223	64.5	2.65	0.89	23.9	–	–	–	–
O=C(N[C@@H]1CC[C@@]2(O)[C@H]3Cc4ccc(O)c5c4[C@@]2(CCN3CC2CC2)[C@H]1O5)c1ccccn1	–	41.1	151	37	47	278	215	5.85	0.33	26.3	–	–	–	–
O=C(N[C@H]1CC[C@@]2(O)[C@H]3Cc4ccc(O)c5c4[C@@]2(CCN3CC2CC2)[C@H]1O5)c1cccnc1	–	44.8	164	265	501	77.2	40.8	0.15	36.77	1.01	–	–	–	–
O=C(N[C@H]1CC[C@@]2(O)[C@H]3Cc4ccc(O)c5c4[C@@]2(CCN3CC2CC2)[C@H]1O5)c1ccc2ccccc2c1	–	–	–	62	73	609	518	8.36	–	–	–	–	–	–
O=C(N[C@@H]1CC[C@@]2(O)[C@H]3Cc4ccc(O)c5c4[C@@]2(CCN3CC2CC2)[C@H]1O5)c1cnc2ccccc2c1	–	53.4	196	157	8	0.57	11.6	0.07	42.55	–	0.29	–	–	–
O=C(N[C@H]1CC[C@@]2(O)[C@H]3Cc4ccc(O)c5c4[C@@]2(CCN3CC2CC2)[C@H]1O5)c1cc2ccccc2cn1	> 1000	15.8	58	241	48	26.5	132	0.55	–	4.36	–	3.31	5.42	–
O=C(N[C@H]1CC[C@@]2(O)[C@H]3Cc4ccc(O)c5c4[C@@]2(CCN3CC2CC2)[C@H]1O5)c1ccc2ccccc2n1	–	65.4	240	693	46	9.84	148	0.21	–	0.09	–	–	–	4.57
O=C(N[C@@H]1CC[C@@]2(O)[C@H]3Cc4ccc(O)c5c4[C@@]2(CCN3CC2CC2)[C@H]1O5)c1ccc2ccccc2c1	–	–	–	0.5	1	65.3	29.3	55.6	–	–	–	–	–	–
O=C(N[C@H]1CC[C@@]2(O)[C@H]3Cc4ccc(O)c5c4[C@@]2(CCN3CC2CC2)[C@H]1O5)c1cnc2ccccc2c1	–	44.8	164	277	16	1.81	32.2	0.12	4.45	2.29	–	–	–	–
O=C(N[C@@H]1CC[C@@]2(O)[C@H]3Cc4ccc(O)c5c4[C@@]2(CCN3CC2CC2)[C@H]1O5)c1ccc2ccccc2n1	–	40.9	150	36	47	5.04	3.86	0.11	–	0.69	–	–	–	0.04
O=C(N[C@@H]1CC[C@@]2(O)[C@H]3Cc4ccc(O)c5c4[C@@]2(CCN3CC2CC2)[C@H]1O5)c1cc2ccccc2cn1	–	33	121	156	16	1.58	15.4	0.1	–	0.27	–	–	–	1.19
O=C(N[C@@H]1CC[C@@]2(O)[C@H]3Cc4ccc(O)c5c4[C@@]2(CCN3CC2CC2)[C@H]1O5)c1ccccc1	–	–	–	–	–	7.79	–	0.92	–	–	–	–	–	–
O=C(N[C@H]1CC[C@@]2(O)[C@H]3Cc4ccc(O)c5c4[C@@]2(CCN3CC2CC2)[C@H]1O5)c1ccccc1	–	–	–	–	–	41.7	–	1.41	–	–	–	–	–	–
O=C(N[C@@H]1CC[C@@]2(O)[C@H]3Cc4ccc(O)c5c4[C@@]2(CCN3CC2CC2)[C@H]1O5)c1cccnc1	–	29.1	107	1410	40	5.42	192	0.14	1.38	0.33	–	–	–	–
